The text below walks through data of ChEMBL document CHEMBL3779787, “Amorfrutin C Induces Apoptosis and Inhibits Proliferation in Colon Cancer Cells through Targeting Mitochondria” (J Nat Prod, 2016).

pIC50: −log10 of the molar value. The source made the active and inactive calls. The rule behind the calls is not given here.

Assay [1] relates to HT-29. As to the kind of experiment: Induction of apoptosis in human HT-29 cells assessed as cleaved PARP level at 10 uM after 48 hrs. Type of assay: functional, cell-based. A digest of the protocol:
(§1)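 HT-29 exposed to 10 μM for 48 h; whole-cell lysates immunoblotted for the indicated proteins (total and cleaved PARP for the apoptosis line).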

The test system of assay [2] is HT-29. As to the kind of experiment: Induction of ROS generation in human HT-29 cells at 30 uM by CM-H2DCFDA staining-based fluorescence assay in presence of glutathione. The format is functional, cell-based. In a few lines: (§2)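 HT-29 (15 000 cells/well) loaded with 50 μM CM-H2DCFDA in PBS for 30 min at 37 °C, washed, then 60 min in phenol red-free DMEM/F-12. 30 μM compound added alone or with NAC 1 mM, GSH 2.5 mM, D3T 25 μM, α-tocopherol 50 μM or ascorbic acid 500 μM. Fluorescence 485/530 nm read kinetically at 37 °C for 22 h; area under curve; means ± SEM, n = 7.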

The subject of assay [3] is HT-29. In words: Induction of apoptosis in human HT-29 cells at 30 uM after 24 hrs by annexin V-FLUOS/propidium iodide staining-based flow cytometry in presence of PPAR siRNA. Type of assay: functional, cell-based. A digest of the protocol: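 HT-29 transfected with PPARα/β/δ/γ siRNA pool (10 nM each) or 30 nM nonspecific siRNA, seeded 150 000 cells/well. After 48 h, 30 μM compound added for a further 24 h. Phosphatidylserine externalization by annexin V flow cytometry; means ± SEM, n = 6.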
(In general: A flow cytometer gives signals particle by particle.)

Assay [4] deals with HT-29. As to the kind of experiment: Induction of ROS generation in human HT-29 cells at 30 uM by CM-H2DCFDA staining-based fluorescence assay in presence of ascorbic acid. Type of assay: functional, cell-based. A digest of the protocol: as §2
Assay [5] relates to HT-29. As to the kind of experiment: Downregulation of cyclin A2 expression in human HT-29 cells at 10 uM after 48 hrs by immunoblotting method. The format is functional, cell-based. A digest of the protocol: as §1
In general terms: Immunoblotting shows a protein as a band on a membrane.

The subject of assay [6] is HT-29. As to the kind of experiment: Induction of apoptosis in human HT-29 cells assessed as increase in caspase 8 activity at 30 uM after 2 hrs by luminescent assay relative to control. Type of assay: functional. In a few lines:
(§3)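 HT-29 cells exposed to compound 2 h; effector/initiator caspase enzymatic activity measured by luminescent assays, normalized to control treatment; means ± SEM, n = 4.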

For assay [7], the system named is HT-29. In words: Increase in extracellular acidification rate in human HT-29 cells at 10 uM measured for 20 to 150 mins by time-resolved fluorescence assay relative to control. Type of assay: functional. In a few lines: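 HT-29 cells seeded 80 000/well, incubated overnight at 37 °C without CO2. Washed and loaded with pH-sensitive time-resolved fluorescence probe in low-buffering medium (1 mM PBS pH 7.4, 20 mM glucose, salts), 10 min at 37 °C, then compound added, wells unsealed. Read 200 min at 37 °C; lifetime converted to pH, rate taken 20–150 min as H+ change/min; n = 8.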

The next assay deals with MCF7. As to the kind of experiment: Antiproliferative activity against human MCF7 cells assessed as cellular DNA content after 96 hrs by CyQUANT NF fluorescence assay relative to control. Type of assay: functional. A digest of the protocol:
(§4)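 Cells seeded at 750 (HT-29), 250 (PC-3) or 900 (T84, MCF7) cells/well, treated next day with concentration series for 72 h (HT-29, PC-3) or 96 h (T84, MCF7). Relative cell number from cellular DNA content by fluorescent DNA-binding dye. Variable-slope fit; efficiency = maximal inhibition (100% − Bottom) vs untreated; IC50 relative to the compound's own maximal efficiency.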

Assay [8] deals with HT-29. As to the kind of experiment: Antiproliferative activity against human HT-29 cells assessed as cellular DNA content at 20 uM after 48 hrs by CyQUANT NF fluorescence assay in presence of N-acetylcysteine. Type of assay: functional, cell-based. In a few lines:
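HT-29 given concentration series of test compound with or without antioxidant (NAC 1 mM, GSH 2.5 mM, D3T 25 μM, α-tocopherol 50 μM, ascorbic acid 500 μM) for 48 h. Relative cell number from DNA-binding fluorescent dye; means ± SD, n = 4.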

The test system of assay [9] is HT-29. In words: Induction of apoptosis in human HT-29 cells assessed as increase in cleaved caspase 3 at 30 uM after 6 hrs by DAPI staining-based fluorescence microscopy. Type of assay: functional, cell-based. In a few lines:
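HT-29 on coverslips treated 30 μM for 6 h, fixed in 4% formaldehyde, permeabilized with 0.3% Triton X-100, blocked in goat serum. Anti-cleaved caspase 3 (1:200) overnight at 4 °C, then Alexa Fluor 488 secondary (1:1000) 1 h. DAPI counterstain; imaged by fluorescence microscopy.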

Assay [10] has as its system HT-29. As to the kind of experiment: Induction of apoptosis in human HT-29 cells assessed as opening of mitochondrial permeability transition pore at 30 uM after 30 mins calcein/CoCl2 staining-based fluorescence assay in presence of cyclosporinA. Type of assay: functional, cell-based. In a few lines: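 Trypsinized HT-29 (10^6 cells/mL) in HBSS/Ca with 10 nM calcein and 400 μM CoCl2. Pretreated 60 min at 37 °C with 2 μM cyclosporin A or vehicle, then test compound for 30 min at 37 °C. Washed; mitochondrial calcein fluorescence by flow cytometry; means ± SEM, n = 6.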

Assay [11] concerns HT-29. In words: Induction of apoptosis in human HT-29 cells at 30 uM after 24 hrs by annexin V-FLUOS/propidium iodide staining-based flow cytometry in presence of N-acetylcysteine. Type of assay: functional, cell-based. In a few lines:
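HT-29 treated 24 h with 30 μM with or without antioxidant (NAC 1 mM, D3T 25 μM). Apoptosis by annexin V/propidium iodide flow cytometry; means ± SEM, n = 3.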

The subject of assay [12] is HT-29. In words: Downregulation of cyclin D3 expression in human HT-29 cells at 10 uM after 48 hrs by immunoblotting method. The format is functional, cell-based. A digest of the protocol: as §1
For assay [13], the system named is HT-29. In words: Induction of apoptosis in human HT-29 cells assessed as mitochondrial membrane depolarization at 30 uM by JC-1 dye-based fluorescence assay in presence of cyclosporinA. Type of assay: functional, cell-based.
Assay [14] deals with HT-29. As to the kind of experiment: Induction of cell cycle arrest in human HT-29 cells assessed as accumulation at S phase at 10 uM by flow cytometry (reference value: 11%). Type of assay: functional.
The subject of assay [15] is HT-29. As to the kind of experiment: Induction of apoptosis in human HT-29 cells assessed as increase in caspase 3/7 activity at 30 uM after 2 hrs by luminescent assay relative to control. Type of assay: functional. In a few lines: as §3
For assay [16], the system named is HT-29. In words: Induction of apoptosis in human HT-29 cells assessed as phosphatidylserine externalization at 20 uM after 48 hrs by annexin V-FLUOS/propidium iodide staining-based flow cytometry (reference value: 8%). The format is functional.
Assay [17] has as its system HT-29. In words: Induction of apoptosis in human HT-29 cells at 30 uM after 24 hrs by annexin V-FLUOS/propidium iodide staining-based flow cytometry in presence of glutathione. The format is functional, cell-based. In a few lines: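 HT-29 cells co-incubated 24 h with 30 μM compound and antioxidant: glutathione 2.5 mM, α-tocopherol 50 μM, or ascorbic acid 500 μM. Phosphatidylserine externalization measured by annexin V-FLUOS/propidium iodide staining and flow cytometry. Means ± SEM, n = 3.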

Assay [18] can be described thus: Antiproliferative activity against human PC3 cells assessed as cellular DNA content after 72 hrs by CyQUANT NF fluorescence assay. The format is functional, cell-based. The following applies: PC-3, 72 h. A digest of the protocol: as §4
Assay [19] is described as follows: Antiproliferative activity against human PC3 cells assessed as cellular DNA content after 72 hrs by CyQUANT NF fluorescence assay relative to control. Type of assay: functional, PC-3. In a few lines: as §4
The subject of assay [20] is HT-29. As to the kind of experiment: Downregulation of cyclin E2 expression in human HT-29 cells at 10 uM after 48 hrs by immunoblotting method. Type of assay: functional, cell-based. In a few lines: as §1
Assay [21] deals with HT-29. As to the kind of experiment: Induction of ROS generation in human HT-29 cells at 30 uM by CM-H2DCFDA staining-based fluorescence assay in presence of N-acetylcysteine. Type of assay: functional, cell-based. In a few lines: as §2

For the compound `COc1c(CC=C(C)C)c(O)c(C(=O)O)c(CCc2ccccc2)c1CC=C(C)C`, the outcome with HT-29 [1], in the assay with HT-29 [3], in the assay with HT-29 [5], in the assay with HT-29 [8], in the assay with HT-29 [9] and in the assay with HT-29 [11] was Active. Besides, the result with HT-29 [12], with HT-29 [13], with HT-29 [17] and in the assay on HT-29 [20] was Active. The result in the assay on HT-29 [2], in the assay on HT-29 [4], in the assay on HT-29 [10] and in the assay on HT-29 [21] was inactive. Also, the “fold change (FC)” value is given as 3 in the assay with HT-29 [6], 6 in the assay with HT-29 [7] and 2 in the assay on HT-29 [15]. For the same compound, the Efficacy is listed as 92% with MCF7 and 95% in [19]. Besides, the Activity worked out at 2% in the assay on HT-29 [14] and 44% in the assay with HT-29 [16]. Also, the pIC50 (commonly the IC50 on a negative log10 scale, so that one unit is a factor of ten) in [18] was 4.80.
